Laboratory results: ChEMBL document CHEMBL1221364 (Bioorg Med Chem, 2010)

Experiments:
[1] = Displacement of [3H]SCH23390 from D1 like receptor in pig striatal tissue by topcount scintillation counting; format: tissue-based, Sus scrofa, Striatum
How it was run: (§1)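 Porcine striatal membranes (P2 pellet, washed in 50 mM Tris pH 7.4), 75 µg protein per tube in 50 mM Hepes, 4 mM MgCl2, pH 7.4. Nonspecific binding was defined with 5 µM butaclamol. Incubation was 37 °C for 30 min, then filtration and scintillation counting. Ki was derived by Cheng-Prusoff and D2/D1 Ki compared.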

[2] = Displacement of [3H]spiperone from D2 like receptor in pig striatal tissue by topcount scintillation counting; format: tissue-based, Sus scrofa, Striatum; how it was run: as §1
Sus scrofa = species on record: Sus scrofa; assay: Selectivity ratio of Ki for pig D2-like receptor to Ki for pig D1-like receptor
How it was run: as §1, with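 “7.4. D1-like sites were labelled with 1 nM [3H]SCH-23390. D2-like sites were labelled with 0.15 nM [3H]spiperone plus 50 nM ketanserin.” for “7.4.”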

[3] = target: 5-hydroxytryptamine receptor 7 (Homo sapiens, UniProt P34969); assay: Binding affinity to 5HT7 receptor
Chain of 5-hydroxytryptamine receptor 7 (P34969 whole entry): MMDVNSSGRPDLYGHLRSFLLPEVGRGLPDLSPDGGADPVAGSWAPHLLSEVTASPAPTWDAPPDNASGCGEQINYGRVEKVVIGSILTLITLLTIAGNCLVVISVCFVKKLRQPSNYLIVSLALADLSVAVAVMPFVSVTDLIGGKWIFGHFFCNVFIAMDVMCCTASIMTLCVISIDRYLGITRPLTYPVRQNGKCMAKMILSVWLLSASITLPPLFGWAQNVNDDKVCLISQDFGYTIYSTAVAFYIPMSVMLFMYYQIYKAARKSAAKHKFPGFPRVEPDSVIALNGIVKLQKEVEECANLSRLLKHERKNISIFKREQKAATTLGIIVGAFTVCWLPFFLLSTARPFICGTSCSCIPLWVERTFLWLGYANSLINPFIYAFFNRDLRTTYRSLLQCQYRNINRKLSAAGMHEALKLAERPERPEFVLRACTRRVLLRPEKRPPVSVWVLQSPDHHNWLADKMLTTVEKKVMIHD

[4] = target: T1, Alpha-1A adrenergic receptor (Homo sapiens, UniProt P35348); assay: Binding affinity to adrenergic alpha1A receptor
T1 sequence (P35348 whole entry): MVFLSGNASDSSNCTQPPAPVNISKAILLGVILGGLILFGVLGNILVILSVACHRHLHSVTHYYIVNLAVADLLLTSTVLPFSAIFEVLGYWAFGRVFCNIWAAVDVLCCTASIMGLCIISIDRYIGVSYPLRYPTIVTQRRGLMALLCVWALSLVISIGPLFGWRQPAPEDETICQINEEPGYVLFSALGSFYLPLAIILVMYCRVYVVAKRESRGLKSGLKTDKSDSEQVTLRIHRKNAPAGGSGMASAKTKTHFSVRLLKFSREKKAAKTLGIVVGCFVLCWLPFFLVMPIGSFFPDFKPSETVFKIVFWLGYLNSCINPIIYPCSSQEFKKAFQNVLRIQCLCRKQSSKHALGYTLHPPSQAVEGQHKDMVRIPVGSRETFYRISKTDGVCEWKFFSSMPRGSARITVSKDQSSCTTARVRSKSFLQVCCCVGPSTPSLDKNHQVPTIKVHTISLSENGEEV

[5] = target: T2, Alpha-2A adrenergic receptor (Homo sapiens, UniProt P08913); assay: Binding affinity to adrenergic alpha2A receptor
T2 sequence (P08913 whole entry): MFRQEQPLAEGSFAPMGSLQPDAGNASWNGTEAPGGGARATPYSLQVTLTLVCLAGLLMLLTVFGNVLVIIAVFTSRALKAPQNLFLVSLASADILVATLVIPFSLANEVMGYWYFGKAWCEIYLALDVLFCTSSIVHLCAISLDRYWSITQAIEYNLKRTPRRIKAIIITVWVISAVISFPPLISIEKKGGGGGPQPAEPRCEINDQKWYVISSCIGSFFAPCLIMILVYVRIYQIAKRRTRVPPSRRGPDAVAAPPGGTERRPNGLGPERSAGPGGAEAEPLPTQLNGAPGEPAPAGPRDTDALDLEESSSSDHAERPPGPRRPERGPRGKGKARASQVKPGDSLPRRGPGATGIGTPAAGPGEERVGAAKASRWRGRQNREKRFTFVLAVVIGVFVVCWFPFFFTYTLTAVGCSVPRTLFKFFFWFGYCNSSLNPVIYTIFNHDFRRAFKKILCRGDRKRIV

[6] = target: T3, Alpha-2B adrenergic receptor (Homo sapiens, UniProt P18089); assay: Binding affinity to adrenergic alpha2B receptor
T3 sequence (P18089 whole entry): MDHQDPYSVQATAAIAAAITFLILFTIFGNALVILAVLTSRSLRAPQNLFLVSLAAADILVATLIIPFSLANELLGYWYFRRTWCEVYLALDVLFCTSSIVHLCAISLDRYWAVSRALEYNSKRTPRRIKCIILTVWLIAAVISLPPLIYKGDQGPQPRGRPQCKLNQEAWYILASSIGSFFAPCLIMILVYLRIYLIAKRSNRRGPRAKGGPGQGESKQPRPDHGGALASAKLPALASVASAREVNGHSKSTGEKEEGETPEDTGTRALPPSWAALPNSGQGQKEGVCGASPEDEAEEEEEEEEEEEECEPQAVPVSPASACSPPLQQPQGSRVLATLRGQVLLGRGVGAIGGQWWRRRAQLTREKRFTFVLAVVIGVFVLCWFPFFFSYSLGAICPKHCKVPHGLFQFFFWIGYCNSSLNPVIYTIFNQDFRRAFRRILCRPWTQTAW

[7] = target: T4, Alpha-2C adrenergic receptor (Homo sapiens, UniProt P18825); assay: Binding affinity to adrenergic Alpha-2C receptor
T4 sequence (P18825 whole entry): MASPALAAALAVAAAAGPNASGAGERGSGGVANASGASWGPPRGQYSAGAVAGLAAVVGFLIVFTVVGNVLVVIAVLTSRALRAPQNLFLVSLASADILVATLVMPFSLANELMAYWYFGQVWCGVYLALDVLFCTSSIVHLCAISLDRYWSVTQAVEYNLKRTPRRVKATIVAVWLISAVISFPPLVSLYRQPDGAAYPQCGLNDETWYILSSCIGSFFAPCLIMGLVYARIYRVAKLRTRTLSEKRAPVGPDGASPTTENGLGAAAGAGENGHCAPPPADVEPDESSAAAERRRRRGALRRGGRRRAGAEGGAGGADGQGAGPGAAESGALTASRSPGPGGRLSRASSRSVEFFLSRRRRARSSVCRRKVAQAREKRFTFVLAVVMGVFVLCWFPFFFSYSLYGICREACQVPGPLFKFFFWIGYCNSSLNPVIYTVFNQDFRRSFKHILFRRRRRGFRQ

[8] = target: Kappa-type opioid receptor (Homo sapiens, UniProt P41145); assay: Binding affinity to […] opioid receptor
Chain of Kappa-type opioid receptor (P41145 whole entry): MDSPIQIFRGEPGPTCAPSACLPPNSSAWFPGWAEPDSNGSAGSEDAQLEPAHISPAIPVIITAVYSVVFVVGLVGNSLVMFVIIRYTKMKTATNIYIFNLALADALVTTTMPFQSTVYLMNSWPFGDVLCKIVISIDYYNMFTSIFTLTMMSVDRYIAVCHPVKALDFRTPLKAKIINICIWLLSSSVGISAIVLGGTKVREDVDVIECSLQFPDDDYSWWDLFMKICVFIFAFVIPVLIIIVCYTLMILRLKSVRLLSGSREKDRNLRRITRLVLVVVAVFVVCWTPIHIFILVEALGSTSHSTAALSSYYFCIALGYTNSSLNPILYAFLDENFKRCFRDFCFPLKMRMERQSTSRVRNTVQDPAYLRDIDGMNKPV

D(1A) dopamine receptor [9] = target: T5, D(1A) dopamine receptor (Homo sapiens, UniProt P21728); assay: Binding affinity to dopamine D1 receptor
T5 sequence (P21728 whole entry): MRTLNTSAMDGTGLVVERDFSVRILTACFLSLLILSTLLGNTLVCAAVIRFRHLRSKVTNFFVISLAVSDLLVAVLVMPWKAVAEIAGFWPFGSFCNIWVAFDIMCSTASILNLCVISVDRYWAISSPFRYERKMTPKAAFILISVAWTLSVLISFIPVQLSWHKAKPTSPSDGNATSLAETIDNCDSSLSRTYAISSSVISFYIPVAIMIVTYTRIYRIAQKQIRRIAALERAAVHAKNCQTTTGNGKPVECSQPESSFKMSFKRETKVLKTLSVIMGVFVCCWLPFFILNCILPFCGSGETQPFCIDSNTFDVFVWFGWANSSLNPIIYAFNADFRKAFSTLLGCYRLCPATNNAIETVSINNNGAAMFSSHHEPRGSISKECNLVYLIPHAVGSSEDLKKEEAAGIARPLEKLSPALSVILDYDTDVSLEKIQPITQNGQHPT

D(3) dopamine receptor = D(3) dopamine receptor (Homo sapiens, UniProt P35462); assay: Binding affinity to dopamine D3 receptor
Chain of D(3) dopamine receptor (P35462 whole entry): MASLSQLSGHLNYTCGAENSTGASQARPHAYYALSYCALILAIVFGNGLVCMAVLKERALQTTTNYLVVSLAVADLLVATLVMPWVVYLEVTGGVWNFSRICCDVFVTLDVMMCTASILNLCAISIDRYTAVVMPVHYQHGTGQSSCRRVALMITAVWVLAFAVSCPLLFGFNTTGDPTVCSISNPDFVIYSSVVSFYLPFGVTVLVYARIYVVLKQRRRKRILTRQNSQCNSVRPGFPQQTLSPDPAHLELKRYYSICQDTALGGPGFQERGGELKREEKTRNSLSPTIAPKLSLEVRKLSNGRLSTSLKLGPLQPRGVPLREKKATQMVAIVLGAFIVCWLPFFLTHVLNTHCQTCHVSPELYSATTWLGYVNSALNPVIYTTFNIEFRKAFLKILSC

D(4) dopamine receptor = target: T6, D(4) dopamine receptor (Homo sapiens, UniProt P21917); assay: Binding affinity to dopamine D4 receptor
T6 sequence (P21917 whole entry): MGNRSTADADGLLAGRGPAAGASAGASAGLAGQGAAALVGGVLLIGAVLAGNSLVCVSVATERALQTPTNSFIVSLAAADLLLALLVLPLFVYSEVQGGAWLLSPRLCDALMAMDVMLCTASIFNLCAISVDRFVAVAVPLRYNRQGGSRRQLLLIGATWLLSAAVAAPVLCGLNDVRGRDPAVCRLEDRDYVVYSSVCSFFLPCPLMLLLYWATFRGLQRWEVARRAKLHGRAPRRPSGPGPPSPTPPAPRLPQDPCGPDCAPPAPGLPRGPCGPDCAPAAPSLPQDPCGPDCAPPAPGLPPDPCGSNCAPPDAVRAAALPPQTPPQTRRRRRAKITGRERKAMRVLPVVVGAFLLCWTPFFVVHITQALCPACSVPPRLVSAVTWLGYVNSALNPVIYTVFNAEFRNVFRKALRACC

D(1B) dopamine receptor = D(1B) dopamine receptor (Homo sapiens, UniProt P21918); assay: Binding affinity to dopamine D5 receptor
Chain of D(1B) dopamine receptor (P21918 whole entry): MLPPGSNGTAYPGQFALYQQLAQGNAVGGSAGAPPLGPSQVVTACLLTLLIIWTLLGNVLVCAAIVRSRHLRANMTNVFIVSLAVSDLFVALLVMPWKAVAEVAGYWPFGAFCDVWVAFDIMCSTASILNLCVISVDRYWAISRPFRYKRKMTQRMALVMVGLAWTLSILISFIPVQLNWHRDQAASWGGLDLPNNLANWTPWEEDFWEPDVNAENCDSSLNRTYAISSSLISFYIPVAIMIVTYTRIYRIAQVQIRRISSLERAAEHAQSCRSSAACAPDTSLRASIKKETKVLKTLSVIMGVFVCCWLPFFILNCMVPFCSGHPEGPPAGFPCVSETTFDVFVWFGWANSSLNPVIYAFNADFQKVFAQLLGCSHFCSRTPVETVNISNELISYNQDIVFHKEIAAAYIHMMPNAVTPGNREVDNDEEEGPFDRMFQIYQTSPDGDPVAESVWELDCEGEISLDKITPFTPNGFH

D(1A) dopamine receptor [10] = target: T5, D(1A) dopamine receptor; assay: Agonist activity at human D1 receptor assessed as cAMP accumulation; format: functional
[11] = target: T7, 5-hydroxytryptamine receptor 3A (Homo sapiens, UniProt P46098); assay: Binding affinity to 5HT3 receptor
T7 sequence (P46098 whole entry): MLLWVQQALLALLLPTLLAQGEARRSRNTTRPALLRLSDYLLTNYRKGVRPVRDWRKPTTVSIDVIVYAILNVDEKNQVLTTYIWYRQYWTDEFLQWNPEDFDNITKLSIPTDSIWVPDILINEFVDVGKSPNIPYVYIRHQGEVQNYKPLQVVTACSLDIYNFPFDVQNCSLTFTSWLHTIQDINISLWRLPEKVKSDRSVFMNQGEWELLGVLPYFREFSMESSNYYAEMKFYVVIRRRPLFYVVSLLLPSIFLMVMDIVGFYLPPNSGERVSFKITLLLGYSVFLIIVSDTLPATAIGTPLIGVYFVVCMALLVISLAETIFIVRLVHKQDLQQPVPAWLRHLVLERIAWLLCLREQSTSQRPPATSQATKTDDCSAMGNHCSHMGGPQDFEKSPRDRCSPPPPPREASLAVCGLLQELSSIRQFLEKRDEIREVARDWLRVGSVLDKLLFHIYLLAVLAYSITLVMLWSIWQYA

SMILES | Ki [1] | Ki [2] | Selectivity Index (Sus scrofa) | Ki [3] | Ki [4] | Ki [5] | Ki [6] | Ki [7] | Ki [8] | Ki (D(1A) dopamine receptor [9]) | Ki (D(3) dopamine receptor) | Ki (D(4) dopamine receptor) | Ki (D(1B) dopamine receptor) | EC50 (D(1A) dopamine receptor [10]) | Ki [11]
CN1CCc2cc(Cl)c(O)cc2[C@@H](c2ccccc2)C1 [SCH-23390] | 0.79 nM |  |  |  |  |  |  |  |  |  |  |  |  |  | 
Oc1ccc2c(c1O)CC[C@@H]1CCNC[C@@H]21 (relative stereo) | 850 nM | 670 nM | 0.8 |  |  |  |  |  |  |  |  |  |  |  | 
Oc1ccc2c(c1O)CC[C@@H]1CCNC[C@H]21 (relative stereo) | 6800 nM | 2800 nM | 0.4 |  |  |  |  |  |  |  |  |  |  |  | 
Oc1ccc2c(c1O)C[C@@H](c1ccccc1)[C@@H]1CCNC[C@@H]21 | 6 nM | 440 nM |  | 220 nM | 340 nM | 3.5 nM | 6.4 nM | 1.1 nM | 820 nM | 18 nM | 130 nM | 2650 nM | 2.8 nM | 0.64 nM | 870 nM
